Data on ten molecules can be found in publication PMC3031457 (Anti-cancer drugs, 2009).

Like-named read-outs stand apart in the source and are kept apart here. Marks after values point to notes of the source that are not given here. A value given as a limit tells only on which side of the number the result lay.

The subject of experiment [1] is Panc-1. As to conditions: read-out: IC50 (μM) Panc-1; ref Li et al ([14]); cited from earlier work.
In experiment [2] the test system is AsPC-1. As to conditions: read-out: IC50 (μM) AsPC-1; ref Li et al ([14]); cited from earlier work.
Experiment [3] deals with BxPC-3. As to conditions: read-out: IC50 (μM) BxPC-3; ref Li et al ([14]); cited from earlier work.
Experiment [4] has as its system MIA PaCa2. As to conditions: read-out: IC50 (μM) MIA PaCa2; ref Li et al ([14]); cited from earlier work.
Experiment [5] relates to Panc-1. As to the kind of experiment: Cell viability assay. As to conditions: read-out: IC50 (μM) Panc-1. It is filed as cell-based, human. In outline:
(§1)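 Cells were grown in RPMI-1640 with 10% FBS, pyruvate, HEPES, glutamine and antibiotics at 37°C, 5% CO2, and seeded at 6000 cells/well. After 24 h adherence, half the medium was replaced with serially diluted test compound, 5-fluorouracil, or methanol-containing medium. Exposure lasted 72 h. MTT (5 mg/ml solution) was then added for 3 h at 37°C, formazan dissolved in HCl-acidified isopropanol, and absorbance read at 570 nm.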

Experiment [6] relates to AsPC-1. The experiment in a line: Cell viability assay. As to conditions: read-out: IC50 (μM) AsPC-1. It is filed as cell-based, human. In outline:
as §1

The test system of experiment [7] is BxPC-3. The experiment in a line: Cell viability assay. Type of experiment: cell-based, human. As to conditions: read-out: IC50 (μM) BxPC-3. In short, it runs like this: as §1
Experiment [8] has as its system MIA PaCa2. As to the kind of experiment: Cell viability assay. Type of experiment: cell-based, human. As to conditions: read-out: IC50 (μM) MIA PaCa2. In outline: as §1
The target in another experiment is topoisomerase II (Homo sapiens, UniProt P11388). As to the kind of experiment: Decatenation reaction of kinetoplast DNA. As to conditions: for topoisomerase II inhibition (in words) / % Inhibition topoisomeraseII: 25 μg/ml; for inhibition at 25 µg/mL: read-out: % Inhibition topoisomeraseII; for % Inhibition topoisomeraseII: decatenation of kinetoplast DNA, 30 minutes. Type of experiment: biochemical. In short, it runs like this:
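A commercial kit assay was used: 0.2 μg kinetoplast DNA plus 1 U topoisomerase II in ATP/MgCl2/DTT buffer, 20 μl reactions. Test compound was added at 5 or 25 μg/ml (methanol vehicle); 100 μM etoposide in DMSO served as positive control. Reactions ran 30 min at 37°C, were stopped with Sarkosyl loading dye, and resolved on 1% agarose with ethidium bromide. Gel densitometry was used; seven experiments, SEM, Student's t test.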

The next experiment concerns AsPC-1 cells. As to the kind of experiment: Cell cycle analysis by flow cytometry. Type of experiment: cell-based, human. As to conditions: 48 hours. In outline: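 AsPC-1 cells were trypsinized into 6-well plates and allowed to adhere for 24 h. They were then exposed for 48 h to test compound at 5 or 25 μg/ml, methanol vehicle, medium alone, or 100 nM paclitaxel as positive control. Cells were fixed in ice-cold ethanol (−20°C, 1 h) and stained with propidium iodide plus RNase A (30 min, 37°C) for flow cytometry. Run 3 times.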

For experiment [9], the system named is genomic salmon testes DNA. The experiment in a line: DNA intercalation assay. As to conditions: for DNA intercalation (in words): 5 and 25 μg/ml; for % DNA intercalation: 25 μg/ml, ethidium bromide displacement. It is filed as binding. In short, it runs like this:
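Genomic salmon testes DNA (0.5 μg) was equilibrated with 1.27 μM ethidium bromide for 30 min at room temperature. Test compound (5 or 25 μg/ml), methanol vehicle, 1 μM doxorubicin (positive control) or 100 μM etoposide (negative control) was added for a further 30 min. Ethidium displacement was read as a fluorescence decrease (ex 340, em 590 nm). Mean of 3 experiments ± standard deviation.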

The test system of the next experiment is Vero. The experiment in a line: Cell viability assay. Type of experiment: cell-based, African green monkey. As to conditions: read-out: IC50 (μM) Vero; MTT, 72 hours, n=4 ± SE; normal cell line. In short, it runs like this:
as §1

Experiment [10] has as its system Panc-1, AsPC-1, BxPC-3, and MIA-PaCa2. As to the kind of experiment: Cell viability assay. It is filed as cell-based, human. As to conditions: read-out: IC50 in all pancreatic cell lines. In short, it runs like this: as §1

Sequence of topoisomerase II (P11388 whole entry): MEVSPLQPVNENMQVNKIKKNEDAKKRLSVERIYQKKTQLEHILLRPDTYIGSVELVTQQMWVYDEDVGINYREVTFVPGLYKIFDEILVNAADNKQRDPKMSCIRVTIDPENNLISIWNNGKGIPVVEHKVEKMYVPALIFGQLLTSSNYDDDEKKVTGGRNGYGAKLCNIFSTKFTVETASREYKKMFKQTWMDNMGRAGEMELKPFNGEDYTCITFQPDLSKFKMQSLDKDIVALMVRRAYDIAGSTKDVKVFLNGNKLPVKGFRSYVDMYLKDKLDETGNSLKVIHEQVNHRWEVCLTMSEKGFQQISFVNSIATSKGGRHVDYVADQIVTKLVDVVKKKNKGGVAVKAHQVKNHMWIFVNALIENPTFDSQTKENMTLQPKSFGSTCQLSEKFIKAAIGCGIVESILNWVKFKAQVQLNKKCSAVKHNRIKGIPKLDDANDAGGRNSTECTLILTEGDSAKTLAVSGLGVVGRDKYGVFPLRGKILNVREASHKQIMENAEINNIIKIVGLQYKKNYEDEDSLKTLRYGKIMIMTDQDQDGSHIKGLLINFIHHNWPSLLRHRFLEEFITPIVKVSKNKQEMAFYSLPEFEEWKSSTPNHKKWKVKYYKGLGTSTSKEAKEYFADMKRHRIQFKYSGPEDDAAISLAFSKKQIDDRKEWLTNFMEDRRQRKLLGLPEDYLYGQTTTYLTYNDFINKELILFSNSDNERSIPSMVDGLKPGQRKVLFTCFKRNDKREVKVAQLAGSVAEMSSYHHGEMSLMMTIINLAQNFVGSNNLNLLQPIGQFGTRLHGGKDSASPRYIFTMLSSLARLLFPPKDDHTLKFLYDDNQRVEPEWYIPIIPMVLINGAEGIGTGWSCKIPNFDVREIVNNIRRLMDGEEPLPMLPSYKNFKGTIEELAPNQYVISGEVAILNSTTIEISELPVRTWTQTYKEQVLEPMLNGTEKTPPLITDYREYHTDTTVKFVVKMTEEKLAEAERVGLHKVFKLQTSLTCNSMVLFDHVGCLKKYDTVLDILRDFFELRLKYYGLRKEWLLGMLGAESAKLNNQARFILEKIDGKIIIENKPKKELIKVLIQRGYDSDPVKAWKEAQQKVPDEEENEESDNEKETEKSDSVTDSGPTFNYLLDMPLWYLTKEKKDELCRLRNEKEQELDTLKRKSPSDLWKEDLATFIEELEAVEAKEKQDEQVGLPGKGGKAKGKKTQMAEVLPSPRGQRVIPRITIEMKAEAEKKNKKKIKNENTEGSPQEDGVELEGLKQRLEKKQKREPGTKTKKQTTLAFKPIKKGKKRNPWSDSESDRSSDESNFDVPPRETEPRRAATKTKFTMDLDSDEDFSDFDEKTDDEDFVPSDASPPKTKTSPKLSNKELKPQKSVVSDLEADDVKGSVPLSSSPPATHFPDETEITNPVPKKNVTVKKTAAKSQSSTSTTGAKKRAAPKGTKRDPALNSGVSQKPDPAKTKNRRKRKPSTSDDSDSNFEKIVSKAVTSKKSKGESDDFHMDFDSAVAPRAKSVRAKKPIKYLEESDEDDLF

As a reminder, the IC50 is the concentration at which inhibition is half-maximal. For `Nc1ccn([C@@H]2O[C@H](CO)[C@@H](O)C2(F)F)c(=O)n1` [Gemcitabine, gemcitabine], the 50% inhibitory concentration (IC50) in the experiment on Panc-1 [1] is 7.2 µM; with AsPC-1 [2] it was above 250 µM; in the experiment with BxPC-3 [3] it was above 250 µM; in the experiment with MIA PaCa2 [4], 14.5 µM.
For orientation: inhibition means how much of the control response was suppressed. `NC1=C(Cl)C(=O)c2c(C(O)CO)c[nH]c2C1=O` (centres unmarked) [Secobatzelline B]: the IC50 in the experiment on Panc-1 [5] (Homo sapiens, PANC-1, 72 h) is 17.4 ± 0.281 µM; with AsPC-1 [6] (Homo sapiens, ASPC1, 72 h), above 19.5 µM; with BxPC-3 [7] (Homo sapiens, BXPC-3, 72 h) it was above 19.5 µM; with MIA PaCa2 [8] (Homo sapiens, MIA PaCa-2, 72 h) it was above 19.5 µM. Besides, the “topoisomerase II inhibition (in words)” value on topoisomerase II is “no DNA intercalation or topoisomerase II inhibition”. The inhibition at 25 µg/mL at topoisomerase II came to 13%. Further, the Cell cycle arrest entry was “did not have an effect” with AsPC-1 cells (5 μg/ml, data not shown) and “S phase” in the experiment on AsPC-1 cells (25 μg/ml). Also, the “DNA intercalation (in words)” value in experiment [9] was “no DNA intercalation”.
Regarding `CSc1c2c3c(n1C)C(=O)C(N)=C(Cl)C3=NCC2` [Isobatzelline A], the IC50 was 9.37 ± 0.536 µM in the experiment on Panc-1 [5] (MTT, 72 hours, n=4 ± SE); 1.74 ± 0.415 µM with AsPC-1 [6] (MTT, 72 hours, n=4 ± SE); 2.39 ± 0.218 µM in the experiment on BxPC-3 [7] (MTT, 72 hours, n=4 ± SE); 4.34 ± 0.22 µM with MIA PaCa2 [8] (MTT, 72 hours, n=4 ± SE); above 17.7 µM with Vero; below 10 µM in [10] (MTT, 72 hours). Also, the “topoisomerase II inhibition (in words)” value on topoisomerase II is reported as “significantly inhibited topoisomerase II activity”. In addition, the “% Inhibition topoisomeraseII” value on topoisomerase II is 36 ^* %. Also, the Cell cycle arrest entry in the experiment on AsPC-1 cells (5 μg/ml, data not shown) is listed as “S-phase cell cycle arrest”; in the experiment with AsPC-1 cells (25 μg/ml), “S phase”. Also, the “% DNA intercalation” value in [9] is listed as 54 ^** %. Besides, the “DNA intercalation (in words)” value in experiment [9] is given as “significant intercalation into DNA”.
As to `Cn1cc2ccnc3c2c1C(=O)C(N)=C3Cl` [Isobatzelline E], the half-inhibitory concentration (IC50) was above 21.5 µM in the experiment on Panc-1 [5] (MTT, 72 hours, n=4 ± SE); above 21.5 µM in the experiment on AsPC-1 [6] (MTT, 72 hours, n=4 ± SE); above 21.5 µM in the experiment with BxPC-3 [7] (MTT, 72 hours, n=4 ± SE); above 21.5 µM in the experiment on MIA PaCa2 [8] (MTT, 72 hours, n=4 ± SE); above 21.5 µM in the experiment on Vero. Besides, the “topoisomerase II inhibition (in words)” value on topoisomerase II was “significantly inhibited topoisomerase II activity”. Also, the “% Inhibition topoisomeraseII” value at topoisomerase II was 95 ^* %. Also, the Cell cycle arrest entry in the experiment with AsPC-1 cells (5 μg/ml, data not shown) is on record as “did not have an effect”. Further, the “DNA intercalation (in words)” value in experiment [9] is recorded as “significant intercalation into DNA”.
Regarding `O=c1[nH]cc(F)c(=O)[nH]1` [5-Fluorouracil, 5-fluorouracil, reference compound], the IC50 is 5.73 ± 0.682 µM with Panc-1 [5] (Homo sapiens, PANC-1, 72 h); above 38.4 µM with AsPC-1 [6] (Homo sapiens, ASPC1, 72 h); 5.56 ± 1.64 µM with BxPC-3 [7] (Homo sapiens, BXPC-3, 72 h); 8.31 ± 0.357 µM in the experiment on MIA PaCa2 [8] (Homo sapiens, MIA PaCa-2, 72 h).
Regarding `CSC1=Nc2c(O)c(O)c(Cl)c3c2=C1CCN=3` [Batzelline B], the IC50 with Panc-1 [5] (MTT, 72 hours, n=4 ± SE) was above 18.6 µM; with AsPC-1 [6] (MTT, 72 hours, n=4 ± SE), above 18.6 µM; in the experiment on BxPC-3 [7] (MTT, 72 hours, n=4 ± SE) it was above 18.6 µM; in the experiment on MIA PaCa2 [8] (MTT, 72 hours, n=4 ± SE), above 18.6 µM; in the experiment on Vero, above 18.6 µM. Besides, at topoisomerase II, the “topoisomerase II inhibition (in words)” value is listed as “significantly inhibited topoisomerase II activity”. The “% Inhibition topoisomeraseII” value at topoisomerase II was 63 ^* %. In addition, the Cell cycle arrest result in the experiment on AsPC-1 cells (5 μg/ml, data not shown) is on record as “did not have an effect”; in the experiment with AsPC-1 cells (25 μg/ml), “S phase”. For the same molecule, the “% DNA intercalation” value in [9] is 21%.
Turning to `CSc1c2ccnc3c2c(n1C)C(=O)C(N)=C3Cl` [Isobatzelline D], the IC50 is 5.72 ± 0.253 µM in the experiment with Panc-1 [5] (MTT, 72 hours, n=4 ± SE); 1.48 ± 0.187 µM with AsPC-1 [6] (MTT, 72 hours, n=4 ± SE); 1.48 ± 0.18 µM in the experiment on BxPC-3 [7] (MTT, 72 hours, n=4 ± SE); 2.67 ± 0.295 µM in the experiment with MIA PaCa2 [8] (MTT, 72 hours, n=4 ± SE); 15.7 ± 1.17 µM in the experiment on Vero; below 10 µM in experiment [10] (MTT, 72 hours). Further, on topoisomerase II, the “% Inhibition topoisomeraseII” value amounted to 26%. The Cell cycle arrest result in the experiment with AsPC-1 cells (5 μg/ml, data not shown) is on record as “S-phase cell cycle arrest”; in the experiment with AsPC-1 cells (25 μg/ml), “S phase”. In addition, in experiment [9], the “% DNA intercalation” value is 47 ^** %.
With `CSc1c2c3c(n1C)C(=O)C(=O)C(Cl)=C3NCC2` [Batzelline A], the IC50 in the experiment on Panc-1 [5] (Homo sapiens, PANC-1, 72 h) was above 17.7 µM; with AsPC-1 [6] (Homo sapiens, ASPC1, 72 h), above 17.7 µM; in the experiment with BxPC-3 [7] (Homo sapiens, BXPC-3, 72 h), above 17.7 µM; in the experiment on MIA PaCa2 [8] (Homo sapiens, MIA PaCa-2, 72 h), above 17.7 µM. For the same molecule, the inhibition at 25 µg/mL on topoisomerase II was found to be 58%. For the same molecule, the Cell cycle arrest result in the experiment with AsPC-1 cells (5 μg/ml, data not shown) was “S-phase cell cycle arrest”; with AsPC-1 cells (25 μg/ml), “S phase”. The “% DNA intercalation” value in experiment [9] amounted to 18%. For the same molecule, the “DNA intercalation (in words)” value in [9] is “no DNA intercalation”.
With `Cn1cc2c3c1C(=O)C(N)=C(Cl)C3=NCC2` [Isobatzelline C], the half-inhibitory concentration (IC50) in the experiment with Panc-1 [5] (Homo sapiens, PANC-1, 72 h) is 9.98 ± 0.384 µM; with AsPC-1 [6] (Homo sapiens, ASPC1, 72 h), 1.72 ± 0.168 µM; with BxPC-3 [7] (Homo sapiens, BXPC-3, 72 h), 1.31 ± 0.185 µM; in the experiment with MIA PaCa2 [8] (Homo sapiens, MIA PaCa-2, 72 h) it was 2.34 ± 0.0977 µM; in [10] (Homo sapiens, 72 h), below 10 µM. Also, the inhibition at 25 µg/mL on topoisomerase II is 27%. The Cell cycle arrest entry in the experiment on AsPC-1 cells (5 μg/ml, data not shown) is given as “S-phase cell cycle arrest”; in the experiment on AsPC-1 cells (25 μg/ml), “S phase”. Further, the “% DNA intercalation” value in experiment [9] is given as 56 ^** %.
Take `N=C1C(Cl)=C(N)C(=O)c2[nH]cc(C(O)CO)c21` (centres unmarked) [Secobatzelline A]: the IC50 was 10.4 ± 1.16 µM in the experiment with Panc-1 [5] (Homo sapiens, PANC-1, 72 h); 3.62 ± 0.801 µM in the experiment with AsPC-1 [6] (Homo sapiens, ASPC1, 72 h); 4.09 ± 0.146 µM with BxPC-3 [7] (Homo sapiens, BXPC-3, 72 h); 5.63 ± 0.739 µM in the experiment on MIA PaCa2 [8] (Homo sapiens, MIA PaCa-2, 72 h); below 10 µM in experiment [10] (Homo sapiens, 72 h). For the same molecule, the “topoisomerase II inhibition (in words)” value at topoisomerase II is “significantly inhibited topoisomerase II activity”. Besides, on topoisomerase II, the inhibition at 25 µg/mL was determined as 61%. Further, the Cell cycle arrest result is on record as “S-phase cell cycle arrest” in the experiment on AsPC-1 cells (5 μg/ml, data not shown) and “S phase” in the experiment with AsPC-1 cells (25 μg/ml). Moreover, the “DNA intercalation (in words)” value in [9] is “significant intercalation into DNA”.
